Test results reported in ChEMBL document CHEMBL3612021, “Structure-kinetics relationships of Capadenoson derivatives as adenosine A1 receptor agonists” (Eur J Med Chem, 2015).

Each molecule was assayed against T1, Adenosine receptor A1 (Homo sapiens) (UniProt P30542) (assay: Displacement of [3H]DPCPX from human adenosine A1 receptor expressed in CHO cell membranes assessed as kinetic rate index by measuring ratio of binding at earlier and later time points by competition association assay).
T1 sequence (whole entry): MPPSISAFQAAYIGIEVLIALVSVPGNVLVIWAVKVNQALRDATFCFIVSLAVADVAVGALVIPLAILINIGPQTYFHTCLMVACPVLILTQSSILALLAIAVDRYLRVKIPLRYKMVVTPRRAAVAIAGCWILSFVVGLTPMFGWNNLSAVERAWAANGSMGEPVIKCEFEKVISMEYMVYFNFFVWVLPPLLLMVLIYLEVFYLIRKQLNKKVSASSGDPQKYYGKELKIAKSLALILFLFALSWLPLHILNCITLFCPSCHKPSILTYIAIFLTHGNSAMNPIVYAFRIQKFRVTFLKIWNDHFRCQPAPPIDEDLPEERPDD
Method in brief: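 Dual-point competition association assay with [3H]DPCPX on CHO membranes stably expressing hA1. Specific binding is read at two time points in the presence of the test ligand. KRI is the ratio of binding at the earlier to the later time point (n = 2; both values reported).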

Ratio	SMILES
1.25	COc1ccc(-c2c(C#N)c(N)nc(SCc3csc(-c4ccc(C)cc4)n3)c2C#N)cc1
1.22	COc1ccc(-c2nc(CSc3nc(N)c(C#N)c(-c4ccc(OC)cc4)c3C#N)cs2)cc1

What follows are molecules tested against T1, Adenosine receptor A1 (Homo sapiens) (assay: Displacement of [3H]DPCPX from human adenosine A1 receptor expressed in CHO cell membranes at 1 uM by competition association assay).

SMILES	inhibition [%]
N#Cc1c(NCCCc2ccccc2)nc(SCc2csc(-c3ccc(Cl)cc3)n2)nc1-c1ccc2c(c1)OCO2	< 80
CC(=O)Nc1ccc(-c2nc(SCc3csc(-c4ccc(Cl)cc4)n3)nc(N)c2C#N)cc1	> 80
N#Cc1c(N)nc(SCc2csc(-c3ccccc3Cl)n2)c(C#N)c1-c1ccc(O)cc1	> 80
N#Cc1c(N)nc(SCc2csc(-c3ccc(Cl)cc3)n2)nc1-c1ccc(OC(F)(F)F)cc1	> 80
COc1ccc(-c2nc(SCc3csc(-c4ccc(Cl)cc4)n3)nc(N)c2C#N)cc1	< 80
CCNc1nc(SCc2csc(-c3ccc(Cl)cc3)n2)cc(-c2ccc3c(c2)OCO3)c1C#N	> 80
N#Cc1c(N)nc(SCc2csc(-c3ccccc3F)n2)c(C#N)c1-c1ccc(O)cc1	> 80
Cc1ccc(-c2nc(SCc3csc(-c4ccc(Cl)cc4)n3)nc(N)c2C#N)cc1	< 80
CC(=O)Nc1ccc(-c2nc(SCc3cccc(CCC(=O)N(C)CCN(C)C)n3)nc(N)c2C#N)cc1	< 80
N#Cc1c(N)nc(SCc2csc(-c3ccccc3)n2)c(C#N)c1-c1ccc(O)cc1	> 80
N#Cc1c(N)nc(SCc2csc(-c3ccc(Cl)cc3)n2)nc1-c1ccccc1	> 80
N#Cc1c(N)nc(SCc2csc(-c3ccc(Cl)cc3)n2)nc1-c1ccc(O)cc1	> 80
COc1ccc(-c2c(C#N)c(N)nc(SCc3csc(-c4ccc(C)cc4)n3)c2C#N)cc1	> 80
CCOc1ccc(-c2nc(SCc3csc(-c4ccc(Cl)cc4)n3)nc(N)c2C#N)cc1	< 80
N#Cc1c(N)nc(SCc2coc(-c3ccc(F)cc3)n2)c(C#N)c1-c1ccc(O)cc1	> 80
N#Cc1c(N)nc(SCc2ccccc2[N+](=O)[O-])nc1-c1ccc2c(c1)OCO2	> 80
N#Cc1c(N)nc(SCc2csc(N3CCOCC3)n2)c(C#N)c1-c1ccc(O)cc1	> 80
N#Cc1c(NCC(c2ccccc2)c2ccccc2)nc(SCc2csc(-c3ccc(Cl)cc3)n2)nc1-c1ccc2c(c1)OCO2	< 80
N#Cc1c(N)nc(SCc2coc(-c3ccc(Cl)cc3)n2)c(C#N)c1-c1ccc(O)cc1	> 80
Cc1ccc(-c2nc(CSc3nc(N)c(C#N)c(-c4ccc(O)cc4)c3C#N)cs2)cc1	> 80
N#Cc1c(N)nc(SCc2nc(-c3ccc(Cl)cc3)sc2Cl)c(C#N)c1-c1ccc2c(c1)OCO2	> 80
N#Cc1c(N)nc(SCc2csc(-c3cccc(F)c3)n2)c(C#N)c1-c1ccc(O)cc1	> 80
CN(C)c1ccc(-c2nc(SCc3csc(-c4ccc(Cl)cc4)n3)nc(N)c2C#N)cc1	> 80
COc1ccc(-c2c(C#N)c(N)nc(SCc3csc(-c4ccccc4F)n3)c2C#N)cc1	> 80

SMILES	inhibition [%]
CNc1nc(SCc2csc(-c3ccc(Cl)cc3)n2)cc(-c2ccc3c(c2)OCO3)c1C#N	> 80
N#Cc1c(N)nc(SCc2csc(-c3cccc(Cl)c3)n2)c(C#N)c1-c1ccc(O)cc1	> 80
C#CCNc1nc(SCc2csc(-c3ccc(Cl)cc3)n2)cc(-c2ccc3c(c2)OCO3)c1C#N	> 80
N#Cc1c(-c2ccc3c(c2)OCO3)cc(SCc2csc(-c3ccc(Cl)cc3)n2)nc1NC1CC1	> 80
N#Cc1c(N)nc(SCc2nc(-c3ccc(Cl)cc3)sc2Br)c(C#N)c1-c1ccc2c(c1)OCO2	> 80
COc1ccc(-c2c(C#N)c(N)nc(SCc3coc(-c4ccc(Cl)cc4)n3)c2C#N)cc1	> 80
N#Cc1c(NCCCCc2ccccc2)nc(SCc2csc(-c3ccc(Cl)cc3)n2)nc1-c1ccc2c(c1)OCO2	< 80
COc1ccc(-c2nc(SCc3coc(-c4cccc(F)c4)n3)nc(N)c2C#N)cc1	< 80
N#Cc1c(NCc2ccccc2)nc(SCc2csc(-c3ccc(Cl)cc3)n2)nc1-c1ccc2c(c1)OCO2	< 80
N#Cc1c(N)nc(SCc2csc(-c3ccc(F)cc3)n2)c(C#N)c1-c1ccc(O)cc1	> 80
N#Cc1c(N)nc(SCc2csc(-c3ccc(Br)cc3)n2)c(C#N)c1-c1ccc(O)cc1	> 80
CC(=O)Nc1ccc(-c2nc(SCc3cccc(CCC(=O)N4CCN(C)CC4)n3)nc(N)c2C#N)cc1	< 80
COc1ccc(-c2c(C#N)c(N)nc(SCc3coc(-c4ccc(F)cc4)n3)c2C#N)cc1	> 80
N#Cc1c(N)nc(SCc2ccccc2[N+](=O)[O-])nc1-c1ccccc1	> 80
N#Cc1c(N)nc(SCc2coc(-c3cccc(F)c3)n2)c(C#N)c1-c1ccc(O)cc1	> 80
N#Cc1c(N)nc(SCc2csc(-c3ccc(Cl)cc3)n2)nc1-c1ccc(OCCO)cc1	> 80
COc1ccc(-c2c(C#N)c(N)nc(SCc3csc(-c4cccc(F)c4)n3)c2C#N)cc1	> 80
COc1ccc(-c2nc(CSc3nc(N)c(C#N)c(-c4ccc(O)cc4)c3C#N)cs2)cc1	> 80
CC(=O)Nc1ccc(-c2nc(SCc3cccc(CCC(=O)N4CCN(CCN5CCCC5)CC4)n3)nc(N)c2C#N)cc1	< 80
CCNCCN1CCN(C(=O)CCc2cccc(CSc3nc(N)c(C#N)c(-c4ccc(NC(C)=O)cc4)n3)n2)CC1	< 80
CC(=O)Nc1ccc(-c2nc(SCc3cccc(CCC(=O)N4CCN(CCCCN5CCC(C)CC5)CC4)n3)nc(N)c2C#N)cc1	< 80
CC(=O)Nc1ccc(-c2nc(SCc3cccc(CCC(=O)N4CCN(CCN(C(C)C)C(C)C)CC4)n3)nc(N)c2C#N)cc1	< 80
N#Cc1c(NCCc2ccccc2)nc(SCc2csc(-c3ccc(Cl)cc3)n2)nc1-c1ccc2c(c1)OCO2	< 80
N#Cc1c(N)nc(SCc2csc(-c3ccc(Cl)c(Cl)c3)n2)c(C#N)c1-c1ccc(O)cc1	> 80

More lines, now with the values ahead:

inhibition [%]	SMILES
> 80	N#Cc1c(N)nc(SCc2csc(-c3ccccc3)n2)nc1-c1ccc2c(c1)OCO2
> 80	Cc1ccc(-c2nc(CSc3nc(N)c(C#N)c(-c4ccc5c(c4)OCO5)n3)cs2)cc1
> 80	N#Cc1c(N)nc(SCc2csc(C3CCCCC3)n2)nc1-c1ccc2c(c1)OCO2
> 80	N#Cc1c(N)nc(SCc2csc(-c3ccccc3F)n2)nc1-c1ccc2c(c1)OCO2
> 80	N#Cc1c(N)nc(SCc2csc(-c3ccc4c(c3)OCO4)n2)nc1-c1ccc2c(c1)OCO2
> 80	N#Cc1c(N)nc(SCc2csc(-c3ccc(F)cc3)n2)nc1-c1ccc2c(c1)OCO2
> 80	N#Cc1c(N)nc(SCc2csc(-c3ccc(Cl)c(Cl)c3)n2)nc1-c1ccc2c(c1)OCO2
> 80	N#Cc1c(N)nc(SCc2csc(-c3ccc([N+](=O)[O-])cc3)n2)nc1-c1ccc2c(c1)OCO2
< 80	N#Cc1c(NC2CCCC2)nc(SCc2csc(-c3ccc(Cl)cc3)n2)nc1-c1ccc2c(c1)OCO2
< 80	CC(C)CCNc1nc(SCc2csc(-c3ccc(Cl)cc3)n2)nc(-c2ccc3c(c2)OCO3)c1C#N
> 80	N#Cc1c(N)nc(SCc2csc(-c3ccc(C(F)(F)F)cc3)n2)nc1-c1ccc2c(c1)OCO2
< 80	CC(C)Nc1nc(SCc2csc(-c3ccc(Cl)cc3)n2)nc(-c2ccc3c(c2)OCO3)c1C#N
> 80	N#Cc1c(N)nc(SCc2coc(-c3ccc(Cl)cc3)n2)nc1-c1ccc2c(c1)OCO2
> 80	N#Cc1c(N)nc(SCc2csc(-c3ccc(I)cc3)n2)nc1-c1ccc2c(c1)OCO2
< 80	CCC(CC)Nc1nc(SCc2csc(-c3ccc(Cl)cc3)n2)nc(-c2ccc3c(c2)OCO3)c1C#N
> 80	N#Cc1c(N)nc(SCc2csc(-c3ccc(Br)cc3)n2)nc1-c1ccc2c(c1)OCO2
> 80	N#Cc1c(N)nc(SCc2coc(-c3ccc(F)cc3)n2)nc1-c1ccc2c(c1)OCO2
< 80	N#Cc1c(NC2CCCCC2)nc(SCc2csc(-c3ccc(Cl)cc3)n2)nc1-c1ccc2c(c1)OCO2
> 80	N#Cc1c(N)nc(SCc2csc(-c3cccc(Cl)c3)n2)nc1-c1ccc2c(c1)OCO2
< 80	CN(C)CCNc1nc(SCc2csc(-c3ccc(Cl)cc3)n2)nc(-c2ccc3c(c2)OCO3)c1C#N
> 80	N#Cc1c(N)nc(SCc2csc(-c3ccccc3Cl)n2)nc1-c1ccc2c(c1)OCO2
< 80	CC(C)(C)Nc1nc(SCc2csc(-c3ccc(Cl)cc3)n2)nc(-c2ccc3c(c2)OCO3)c1C#N
> 80	COc1ccc(-c2nc(CSc3nc(N)c(C#N)c(-c4ccc5c(c4)OCO5)n3)cs2)cc1
> 80	N#Cc1c(N)nc(SCc2csc(N3CCOCC3)n2)nc1-c1ccc2c(c1)OCO2
> 80	N#Cc1c(N)nc(SCc2csc(-c3cccc(F)c3)n2)nc1-c1ccc2c(c1)OCO2
< 80	CCCCNc1nc(SCc2csc(-c3ccc(Cl)cc3)n2)nc(-c2ccc3c(c2)OCO3)c1C#N
> 80	N#Cc1c(N)nc(SCc2cscn2)nc1-c1ccc2c(c1)OCO2
> 80	N#Cc1c(N)nc(SCc2coc(-c3cccc(F)c3)n2)nc1-c1ccc2c(c1)OCO2
